The source made the active and inactive calls. No cut-off for these calls is given here.
Legend:
Hepatitis C virus [1] = assay: Antiviral activity against cell culture derived Hepatitis C virus expressing NS5A-GFP fusion protein infected in human HuH7 cells assessed as infection rate preincubated for 2 hrs followed by viral inoculation measured after 72 hrs by HTS assay; format: functional, organism-based, Hepacivirus hominis; conditions: Huh-7
In short: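 Naïve Huh-7 cells were exposed to serially diluted compound and inoculated with cell-culture-adapted HCVcc 2 h later. Infection rate was read at 72 h post-infection. EC50 came from 10-point dose-response curves run in duplicate with quadruplicate measurements, fitted by non-linear regression.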

[2] = Cytotoxicity against human HuH7 cells after 72 hrs by Hoechst 33342 staining-based confocal microscopic analysis; format: cell-based, Huh-7
In short: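 Naïve Huh-7 cells in the HCVcc format were compound-treated for 2 h, then infected. Cytotoxicity was determined at 72 h post-infection. CC50 came from 10-point dose-response curves in duplicate with quadruplicate measurements, fitted by non-linear regression.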

[3] = Selectivity index, ratio of CC50 for human HuH7 cells to EC50 for cell culture derived Hepatitis C virus; format: toxicity, cell-based, Huh-7; conditions: read-out: Ratio CC50/EC50
In short: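 SI is CC50/EC50. Both values come from the same HCVcc assay in naïve Huh-7 cells: compound added 2 h before HCVcc inoculation, infection and cytotoxicity read at 72 h. Each was derived from 10-point dose-response curves in duplicate with quadruplicate measurements.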

[4] = Half life in rat liver microsomes at 2 uM; format: ADME
In short: (§1)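 Compound at 2 µM final (0.02% DMSO) was incubated with 0.5 mg/mL liver microsomes in potassium phosphate buffer. Human microsomes were a mixed-gender pool of 200 donors; rat microsomes were from males. Half-life is reported in minutes.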

[5] = Half life in human liver microsomes at 2 uM; format: ADME; in short: as §1
Hepatitis C virus [6] = assay: Antiviral activity against Hepatitis C virus infected in human HuH7.5 cells assessed as reduction of secreted infectious viral particles incubated for 48 hrs followed by compound washout measured after 24 hrs; format: functional, organism-based; conditions: Hepacivirus hominis; Huh-7
In short: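 Supernatant-transfer (late-stage) assay. Transfected Huh-7.5 producer cells were treated with serially diluted compound at 37 °C for 48 h, then washed. Supernatant was collected 24 h after the wash, clarified by centrifugation and put onto naïve Huh-7 target cells. HCV RNA replication in the target cells was read at 72 h post inoculation and normalized to the 1% DMSO control (0% inhibition).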

Hepatitis C virus [7] = assay: Antiviral activity against Hepatitis C virus infected in human HuH7.5 cells assessed as inhibition of viral RNA replication after 72 hrs; format: functional, organism-based; conditions: Hepacivirus hominis; Huh-7
In short: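 Transiently transfected Huh-7.5 producer cells carrying full-length HCV RNA genomes were plated and left overnight at 37 °C. They were then treated with increasing compound concentrations at 37 °C for 48 h and washed. Viral RNA replication and cytotoxicity in the producer cells were read at 72 h post compound treatment. Data were normalized to the 1% DMSO control, set as 0% inhibition.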

[8] = tested on: Vesicular stomatitis virus; assay: Antiviral activity against Vesicular stomatitis virus pseudotyped particle expressing glycoproteins assessed as inhibition of viral attachment and internalization in human HuH7 cells at 3.3 uM preincubated for 1 hr followed by viral inoculation measured after 72 hrs GFP reporter gene assay; format: functional, organism-based; conditions: Huh-7
In short: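 Supernatant replaced at 12 h. At 72 h post inoculation, GFP expression was read by confocal microscopy at 20x. Data normalized to 1% DMSO control (0% inhibition). Triplicates with quadruple measurements (n = 12).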

Hepatitis C virus [9] = assay: Antiviral activity against Hepatitis C virus pseudotyped lentiviral particle expressing E1/E2 glycoproteins assessed as inhibition of viral attachment and internalization in human HuH7 cells at 3.3 uM preincubated for 1 hr followed by viral inoculation measured after 72 hrs GFP reporter gene assay; format: functional, organism-based; conditions: Hepacivirus hominis, Huh-7
In short: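 Huh-7 target cells were pretreated with 3.3 µM compound for 1 h. Supernatants were replaced at 12 h. GFP expression was scored by confocal microscopy at 72 h post inoculation and normalized to 1% DMSO. Triplicates with quadruple measurements (n = 12).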

| Compound | EC50 (Hepatitis C virus [1]) | CC50 at 72 h [2] | selectivity ratio [3] | half-life at 2 µM [4] | half-life at 2 µM [5] | Activity (Hepatitis C virus [6]) | inhibition (Hepatitis C virus [7]) | inhibition [8] | inhibition (Hepatitis C virus [9]) |
| --- | --- | --- | --- | --- | --- | --- | --- | --- | --- |
| Cn1c(=NC#N)n(CCOc2ccc(Cl)cc2)c2ccc(Cl)c(Cl)c21 | > 20000 nM | > 20000 nM |  |  |  |  |  |  |  |
| Cn1c(=N)n(Cc2ccc(C(C)(C)C)cc2)c2ccccc21 | 170 nM | 5900 nM | 34.7 |  |  |  |  |  |  |
| Br.Cn1c(=N)n(CCOc2ccc(Cl)cc2)c2ccc(Cl)cc21 | 11 nM | 4100 nM | 373 | > 1 h | > 1 h |  |  |  |  |
| CCc1ccc(Cn2c(=N)n(C)c3ccccc32)cc1 | 460 nM | 5800 nM | 12.6 |  |  |  |  |  |  |
| Br.Cn1c(=N)n(CCOc2ccc(Cl)cc2)c2c(Cl)cccc21 | 9.7 nM | 4300 nM | 443 | 0.623 h | > 1 h |  |  |  |  |
| Cn1c(=N)n(Cc2ccc(-c3ccccc3)cc2)c2ccccc21 | 220 nM | 2600 nM | 11.8 |  |  |  |  |  |  |
| Br.Cc1cccc2c1n(C)c(=N)n2CCOc1ccc(Cl)cc1 | 130 nM | 15000 nM | 115 | 0.41 h | > 1 h |  |  |  |  |
| Br.Cn1c(=N)n(CCOc2ccc(Cl)cc2)c2ccccc21 | 16 nM | 7600 nM | 475 | 0.225 h | > 1 h | Dose-dependent effect | Active | inactive | Active |
| Cn1c(=N)n(CC(=O)c2ccc(C(C)(C)C)cc2)c2ccccc21 | 79 nM | 8900 nM | 113 |  |  |  |  |  |  |
| CCC(=O)Cn1c(=N)n(CCOc2ccc(Cl)cc2)c2ccccc21 | 2300 nM | 8500 nM |  |  |  |  |  |  |  |
| Cn1c(=N)n(CC(=O)c2ccc3ccccc3c2)c2ccccc21 | 340 nM | 4500 nM | 13 |  |  |  |  |  |  |
| Br.Cn1c(=N)n(CCOc2ccc(Cl)cc2)c2cccc(Cl)c21 | 3.3 nM | 1500 nM | 455 | > 1 h | > 1 h |  |  |  |  |
| Br.Cc1ccc2c(c1)n(CCOc1ccc(Cl)cc1)c(=N)n2C | 90 nM | 10600 nM | 118 | 0.3 h | > 1 h |  |  |  |  |
| Cn1c(=N)n(CC(=O)c2ccc(Cl)cc2)c2ccccc21 | 73 nM | 20000 nM | 274 |  |  |  |  |  |  |
| Br.Cn1c(=N)n(CCOc2ccc(Cl)cc2)c2cc(Cl)ccc21 | 40 nM | 9840 nM | 246 | > 1 h | > 1 h |  |  |  |  |
| Cn1c(=N)n(CCOc2ccc(-c3ccccc3)cc2)c2ccccc21 | 200 nM | 3400 nM | 17 |  |  |  |  |  |  |
| Br.Cc1ccc2c(c1)n(C)c(=N)n2CCOc1ccc(Cl)cc1 | 1 nM | 2900 nM | 2900 | 0.145 h | > 1 h |  |  |  |  |
| CCc1ccc(C(=O)Cn2c(=N)n(C)c3ccccc32)cc1 | 380 nM | 9500 nM | 25 |  |  |  |  |  |  |
| CCc1cn2c3ccccc3n(CCOc3ccc(Cl)cc3)c2n1 | 6000 nM | 20000 nM |  |  |  |  |  |  |  |
| Clc1ccc(OCCN2C3=NCCN3c3ccccc32)cc1 | 50 nM | 20000 nM |  |  |  |  |  |  |  |
| Nc1nc2ccccc2n1CCOc1ccc(Cl)cc1 | 4000 nM | 8900 nM |  |  |  |  |  |  |  |
| CCc1ccc(OCCn2c(=N)n(C)c3ccccc32)cc1 | 50 nM | 8900 nM | 178 |  |  |  |  |  |  |
| Cn1c(=N)n(CCOc2ccc(C(C)(C)C)cc2)c2ccccc21 | 45 nM | 2800 nM | 62 |  |  |  |  |  |  |
